Experimental data from ChEMBL document CHEMBL1121389, “Mono- and diaryl-2-quinuclidinylcarbinols with local anesthetic and antiarrhythmic activity” (1980).

Columns and labels:
Canis familiaris [1] = organism: Canis familiaris; assay: Concentration of ouabain required to induce arrhythmia in dogs; type: functional, Canis lupus familiaris
Procedure, shortened: (§1)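 Dogs anesthetized with pentobarbital 35 mg/kg. Ouabain given iv at 40 μg/kg, then 20 μg/kg 30 min later, then 10 μg/kg every 15 min until ventricular tachycardia persisted. About 20 min after the last ouabain dose, compound given iv over 3 min, starting at 5 mg/kg. Further 5 or 10 mg/kg doses given at 15-min intervals, up to 15 or 20 mg/kg, until sinus rhythm returned. Dogs observed 2 h.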

Canis familiaris [2] = organism: Canis familiaris; assay: Number of dogs used ouabain induced arrhythmia; type: functional, Canis lupus familiaris; procedure, shortened: as §1
Canis familiaris [3] = organism: Canis familiaris; assay: Number of dogs reverted ouabain induced arrhythmia; type: functional, Canis lupus familiaris; procedure, shortened: as §1
Canis familiaris [4] = organism: Canis familiaris; assay: Concentration required to reverse ouabain induced arrhythmia in dogs; type: functional, Canis lupus familiaris; procedure, shortened: as §1
Cavia porcellus = assay: Local anesthetic activity using modification of the guinea pig intracutaneous wheal method.; type: functional
Procedure, shortened: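 Guinea pigs, four per test. Each animal received four intracutaneous injections: propranolol standard at 0.6 and 0.2%, test high dose 0.6-2% and low dose 0.2-0.67%. Wheals marked. Skin pricked with a 23-gauge needle six times inside and six times outside the wheal every 5 min up to 30 min. Activity expressed relative to propranolol with 95% confidence limits.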

Canis familiaris [5] = assay: Heart rate of the dog was measured after drug administration to dogs; type: functional, Canis lupus familiaris; procedure, shortened: as §1
Canis familiaris [6] = organism: Canis familiaris; assay: Duration of the reversal of ouabain induced arrhythmia was measured; type: functional, Canis lupus familiaris; procedure, shortened: as §1
Canis familiaris [7] = assay: Heart rate of the dog was measured after ouabain administration to dogs; type: functional, Canis lupus familiaris; procedure, shortened: as §1
Canis familiaris [8] = organism: Canis familiaris; assay: Number of dogs used in ouabain induced arrhythmia; type: functional, Canis lupus familiaris; procedure, shortened: as §1
Canis familiaris [9] = organism: Canis familiaris; assay: Number of dogs reverted in ouabain induced arrhythmia; type: functional, Canis lupus familiaris; procedure, shortened: as §1

Compound	Ouabain (Canis familiaris [1]) [µg/kg]	No. of dogs used (Canis familiaris [2])	No. of dogs reverted (Canis familiaris [3])	Dose (Canis familiaris [4]) [mg/kg]	Activity (Cavia porcellus)	Heart rate (Canis familiaris [5]) [min⁻¹]	Duration of reversal (Canis familiaris [6]) [min]	Heart rate (Canis familiaris [7]) [min⁻¹]	No. of dogs used (Canis familiaris [8])	No. of dogs reverted (Canis familiaris [9])
COc1ccc(Br)cc1C(O)(c1cc(Br)ccc1OC)C1CC2CCN1CC2 (stereo not drawn)	70	1	1	10	0.92	162	>120	210		
COc1ccc(C(O)(c2ccc(OC)cc2)C2CC3CCN2CC3)cc1 (stereo not drawn)	60	1	1	5	0.54	168	14	240		
OC(c1ccco1)(c1ccco1)C1CC2CCN1CC2 (stereo not drawn)	70	1	1	15	0.27	180	>120	240		
COc1ccc([C@](O)(c2cc(Br)ccc2OC)C2CC3CCN2CC3)cc1 (stereo partly drawn)	100	1	0	15	1.2	160	0	180		
OC(c1ccccc1)(c1ccccc1)C1CC2CCN1CC2 (stereo not drawn)	70	2	2	5	0.85	186	>120	228		
OC(c1ccccc1)(c1nccs1)C1CC2CCN1CC2 (stereo not drawn)	75	2	1	6.4	0.25	150	>120	207		
O[C@H](c1ccccc1)[C@@H]1CC2CCN1CC2 (relative stereo)					0.25					
Cn1ccnc1[C@@H](O)[C@@H]1CC2CCN1CC2 (relative stereo)					0.61					
O[C@H](c1ccncc1)[C@@H]1CC2CCN1CC2 (relative stereo)					0.08					
O[C@H](c1ccc(Cl)cc1)[C@@H]1CC2CCN1CC2 (relative stereo)	70	1	0	15	0.43	160	0	222		
Cc1ccc([C@@H](O)[C@@H]2CC3CCN2CC3)cc1 (relative stereo)					0.23					
CC(C)(C)[C@@H](O)[C@@H]1CC2CCN1CC2 (relative stereo)					0.13					
O[C@H](c1ccco1)[C@@H]1CC2CCN1CC2 (relative stereo)					0.09					
O[C@H](C1=C2C=CC=CC(=CC=C1)C2)[C@@H]1CC2CCN1CC2 (relative stereo)	70			15	0.99	156	>120	216	1	1
O[C@@H](c1ccccc1)[C@@H]1CC2CCN1CC2 (relative stereo)					0.18					
O[C@H](c1nccs1)[C@@H]1CC2CCN1CC2 (single isomer, unassigned)					0.8					
Cc1ccc(C(O)(c2ccc(C)cc2)C2CC3CCN2CC3)cc1 (stereo in doubt; 21)	83	3	3	11.7	0.86	134	85	220		
CCN(CC)CC(=O)Nc1c(C)cccc1C [LIDOCAINE]	74	5	5	5	0.66	169	51	223		
CC(C)NCC(O)COc1cccc2ccccc12 (stereo not drawn) [PROPRANOLOL]	72	5	5	5		138	80	211		
C=C[C@H]1CN2CC[C@H]1C[C@@H]2[C@@H](O)c1ccnc2ccc(OC)cc12 [QUINIDINE]	59	13	10	9	1.15	170	31	211		
